Test results as given in ChEMBL document CHEMBL5674890, “Selective inhibition of CBP/p300 HAT by A-485 results in suppression of lipogenesis and hepatic gluconeogenesis” (Cell Death Dis, 2020).
The source made the active and inactive calls. No cut-off for these calls is given here.

Tests used:
Mus musculus [1] = assay: Anti-obesity activity in C57BL/6 mouse supplemented with high fat diet assessed as decrease in total fat mass at 20 mg/kg/day, ip administered for 1 week; type: functional, organism-based; details: time 1.0 weeks
How it was run: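 Male C57BL/6 mice fed high-fat diet for 14 weeks from 5 weeks of age, then ip 20 mg·kg−1·day−1 for 7 days. Body weight, EchoMRI lean/fat mass, and random or 16 h-fasted blood glucose recorded, as the line states.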

Mus musculus [2] = assay: Inhibition of lipogenesis in C57BL/6 mouse supplemented with high-fat diet assessed as decrease in weight of epididymal white adipose tissue (eWAT) at 20 mg/kg/day, ip administered for 1 week; type: functional, organism-based; details: time 1.0 weeks
How it was run: (§1)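 Male C57BL/6 mice were fed high-fat diet for 14 weeks from 5 weeks of age, then injected ip with 20 mg·kg−1·day−1 for 7 days or given vehicle. Epididymal and inguinal WAT were weighed, examined by H&E, and analysed. Transcripts were measured by Trizol/SYBR Green RT-qPCR; proteins by western blot. n = 5–9; mean ± SEM.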

Mus musculus [3] = assay: Inhibition of lipogenesis in C57BL/6 mouse supplemented with high-fat diet assessed as decrease in DGAT2 mRNA expression at 20 mg/kg/day, ip administered for 1 week measured by RT-qPCR assay; type: functional, organism-based; details: time 1.0 weeks; how it was run: as §1
Mus musculus [4] = assay: Inhibition of lipogenesis in C57BL/6 mouse supplemented with normal chow diet assessed as decrease in FASN mRNA expression at 20 mg/kg/day, ip administered for 1 week measured by RT-qPCR assay; type: functional, organism-based; details: time 1.0 weeks
How it was run: (§2)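 Eight-week-old male C57BL/6 mice on normal chow were given 20 mg·kg−1·day−1 ip daily for 7 days or vehicle. Epididymal WAT was collected. Lipogenic, adipogenic and fatty-acid-oxidation transcripts were quantified by Trizol extraction and SYBR Green RT-qPCR. FAS, ACC, PPARγ and C/EBPα protein were assessed by western blot. n = 5–9; mean ± SEM.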

Mus musculus [5] = assay: Inhibition of lipogenesis in C57BL/6 mouse supplemented with normal chow diet assessed as effect on ACO mRNA expression at 20 mg/kg/day, ip administered for 1 week measured by RT-qPCR assay; type: functional, organism-based; details: time 1.0 weeks; how it was run: as §2
Mus musculus [6] = assay: Inhibition of lipogenesis in C57BL/6 mouse supplemented with high-fat diet assessed as decrease in LPL mRNA expression at 20 mg/kg/day, ip administered for 1 week measured measured by RT-qPCR assay; type: functional, organism-based; details: time 1.0 weeks; how it was run: as §1
Adipocyte [7] = assay: Inhibition of lipogenesis in mouse adipocytes isolated stromal vascular cells assessed as decrease in FASN mRNA expression measured after 24 hrs by RT-qPCR assay; type: functional, cell-based
How it was run: (§3)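 Stromal vascular cells from inguinal WAT of C57BL/6 mice, grown in DMEM/F12 + 10% FBS at 37 °C, 10% CO2. At confluence, induced 48 h with 5 μg/ml insulin, 1 μM dexamethasone, 0.5 mM isobutylmethylxanthine, then 6 days in 5 μg/ml insulin; fully differentiated day 8. Mature adipocytes exposed to inhibitor 24 h. Total RNA by Trizol, SYBR Green RT-qPCR; protein by western blot.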

Adipocyte [8] = assay: Inhibition of lipogenesis in mouse adipocytes isolated stromal vascular cells assessed as decrease in SCD1 mRNA expression measured after 24 hrs by RT-qPCR assay; type: functional, cell-based; how it was run: as §3
Adipocyte [9] = assay: Inhibition of lipogenesis in mouse adipocytes isolated stromal vascular cells assessed as decrease in FABP4 mRNA expression measured after 24 hrs by RT-qPCR assay; type: functional, cell-based; how it was run: as §3
Adipocyte [10] = assay: Inhibition of lipogenesis in mouse adipocytes isolated stromal vascular cells assessed as decrease in PPARgamma protein expression measured after 24 hrs by western blot analysis; type: functional, cell-based
Mus musculus [11] = assay: Inhibition of hepatic lipogenesis in C57BL/6 mouse supplemented with normal chow diet assessed as decrease in triglyceride level at 20 mg/kg/day, ip administered for 1 week measured by Oil red O staining method; type: functional, organism-based; details: time 1.0 weeks
Mus musculus [12] = assay: Inhibition of hepatic lipogenesis in C57BL/6 mouse supplemented with normal chow diet assessed as decrease in ChREBP protein expression at 20 mg/kg/day, ip administered for 1 week measured by western blot analysis; type: functional, organism-based; details: time 1.0 weeks
How it was run: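 Normal-chow male C57BL/6 mice, 8 weeks old, were injected ip at 20 mg·kg−1·day−1 daily for 7 days or given vehicle. Liver tissue was homogenized in lysis buffer, and FAS and ChREBP protein were assessed by western blot. n = 5–9.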

Mus musculus [13] = assay: Inhibition of hepatic lipogenesis in C57BL/6 mouse supplemented with normal chow diet assessed as effect on ACO mRNA expression at 20 mg/kg/day, ip administered for 1 week measured by RT-qPCR assay; type: functional, organism-based; details: time 1.0 weeks
How it was run: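 Normal-chow male C57BL/6 mice, 8 weeks old, were injected ip at 20 mg·kg−1·day−1 daily for 7 days or given vehicle. Liver RNA was extracted with Trizol, and fatty-acid-oxidation gene transcripts were quantified by SYBR Green RT-qPCR. n = 5–9; mean ± SEM.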

Hepatocyte [14] = assay: Inhibition of lipogenesis in mouse primary hepatocytes assessed as increase in ACO mRNA expression at 3 uM in presence of 100 nM insulin and 5 to 25 mM glucose measured after 18 hrs by RT-qPCR assay; type: functional, cell-based
How it was run: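 Primary hepatocytes isolated from C57BL/6 mice by two-step perfusion. Cells incubated 18 h with 3 μM inhibitor, with 0 or 100 nM insulin and 5 or 25 mM glucose. Transcripts quantified by SYBR Green RT-qPCR after Trizol RNA extraction; proteins by western blot of lysates. Mean ± SEM.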

Hepatocyte [15] = assay: Inhibition of glucogenesis in mouse primary hepatocytes stimulated with 100 uM 8-Br-cAMP assessed as decrease in PEPCK mRNA expression at 3 uM in combination with 2 mM metformin measured by RT-qPCR assay; type: functional, cell-based
How it was run: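 Primary mouse hepatocytes given 3 μM compound with 2 mM metformin in the presence of 100 μM 8-Br-cAMP. Gluconeogenic gene mRNA measured by SYBR Green RT-qPCR. Mean ± SEM, three independent experiments.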

Hepatocyte [16] = assay: Inhibition of glucogenesis in mouse primary hepatocytes stimulated with 100 uM 8-Br-cAMP assessed as effect on pAMPK protein expression at 3 uM measured after 1 hr by western blot analysis; type: functional, cell-based
How it was run: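 Primary hepatocytes from C57BL/6 mice, isolated by two-step perfusion, were co-treated with 3 μM A-485 and 100 μM 8-Br-cAMP for 1 h. Phospho-CREB, phospho-AMPK and phospho-TORC2 were detected by western blot of cell lysates. Three independent experiments; mean ± SEM.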

[17] = molecular target: T1, CREB-binding protein/Histone acetyltransferase p300 (Homo sapiens) (UniProt Q09472+Q92793); assay: Inhibition of CBP/p300 in mouse primary hepatocytes stimulated with 100 uM 8-Br-cAMP assessed as decrease in FOXO1 abundance in cytoplasm at 3 uM; type: cell-based; details: Primary hepatocyte
How it was run: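 Primary mouse hepatocytes treated with 3 μM compound and 100 μM 8-Br-cAMP. Nuclear and cytoplasmic fractions separated with a commercial kit; FOXO1 detected by western blot.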

[18] = molecular target: T1, CREB-binding protein/Histone acetyltransferase p300 (Homo sapiens); assay: Inhibition of CBP/p300 in mouse primary hepatocytes stimulated with 100 uM 8-Br-cAMP assessed as decrease in half-life of endogenous FOXO1 at 3 uM in presence of 10 ug/ml cycloheximide; type: cell-based; details: Primary hepatocyte
How it was run: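 Primary mouse hepatocytes in 100 μM 8-Br-cAMP treated with 3 μM compound and 10 μg/ml cycloheximide for the indicated times. Endogenous FOXO1 immunoblotted; band intensity quantified. Three independent experiments.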

T1 sequence (Q09472 whole entry, looked up): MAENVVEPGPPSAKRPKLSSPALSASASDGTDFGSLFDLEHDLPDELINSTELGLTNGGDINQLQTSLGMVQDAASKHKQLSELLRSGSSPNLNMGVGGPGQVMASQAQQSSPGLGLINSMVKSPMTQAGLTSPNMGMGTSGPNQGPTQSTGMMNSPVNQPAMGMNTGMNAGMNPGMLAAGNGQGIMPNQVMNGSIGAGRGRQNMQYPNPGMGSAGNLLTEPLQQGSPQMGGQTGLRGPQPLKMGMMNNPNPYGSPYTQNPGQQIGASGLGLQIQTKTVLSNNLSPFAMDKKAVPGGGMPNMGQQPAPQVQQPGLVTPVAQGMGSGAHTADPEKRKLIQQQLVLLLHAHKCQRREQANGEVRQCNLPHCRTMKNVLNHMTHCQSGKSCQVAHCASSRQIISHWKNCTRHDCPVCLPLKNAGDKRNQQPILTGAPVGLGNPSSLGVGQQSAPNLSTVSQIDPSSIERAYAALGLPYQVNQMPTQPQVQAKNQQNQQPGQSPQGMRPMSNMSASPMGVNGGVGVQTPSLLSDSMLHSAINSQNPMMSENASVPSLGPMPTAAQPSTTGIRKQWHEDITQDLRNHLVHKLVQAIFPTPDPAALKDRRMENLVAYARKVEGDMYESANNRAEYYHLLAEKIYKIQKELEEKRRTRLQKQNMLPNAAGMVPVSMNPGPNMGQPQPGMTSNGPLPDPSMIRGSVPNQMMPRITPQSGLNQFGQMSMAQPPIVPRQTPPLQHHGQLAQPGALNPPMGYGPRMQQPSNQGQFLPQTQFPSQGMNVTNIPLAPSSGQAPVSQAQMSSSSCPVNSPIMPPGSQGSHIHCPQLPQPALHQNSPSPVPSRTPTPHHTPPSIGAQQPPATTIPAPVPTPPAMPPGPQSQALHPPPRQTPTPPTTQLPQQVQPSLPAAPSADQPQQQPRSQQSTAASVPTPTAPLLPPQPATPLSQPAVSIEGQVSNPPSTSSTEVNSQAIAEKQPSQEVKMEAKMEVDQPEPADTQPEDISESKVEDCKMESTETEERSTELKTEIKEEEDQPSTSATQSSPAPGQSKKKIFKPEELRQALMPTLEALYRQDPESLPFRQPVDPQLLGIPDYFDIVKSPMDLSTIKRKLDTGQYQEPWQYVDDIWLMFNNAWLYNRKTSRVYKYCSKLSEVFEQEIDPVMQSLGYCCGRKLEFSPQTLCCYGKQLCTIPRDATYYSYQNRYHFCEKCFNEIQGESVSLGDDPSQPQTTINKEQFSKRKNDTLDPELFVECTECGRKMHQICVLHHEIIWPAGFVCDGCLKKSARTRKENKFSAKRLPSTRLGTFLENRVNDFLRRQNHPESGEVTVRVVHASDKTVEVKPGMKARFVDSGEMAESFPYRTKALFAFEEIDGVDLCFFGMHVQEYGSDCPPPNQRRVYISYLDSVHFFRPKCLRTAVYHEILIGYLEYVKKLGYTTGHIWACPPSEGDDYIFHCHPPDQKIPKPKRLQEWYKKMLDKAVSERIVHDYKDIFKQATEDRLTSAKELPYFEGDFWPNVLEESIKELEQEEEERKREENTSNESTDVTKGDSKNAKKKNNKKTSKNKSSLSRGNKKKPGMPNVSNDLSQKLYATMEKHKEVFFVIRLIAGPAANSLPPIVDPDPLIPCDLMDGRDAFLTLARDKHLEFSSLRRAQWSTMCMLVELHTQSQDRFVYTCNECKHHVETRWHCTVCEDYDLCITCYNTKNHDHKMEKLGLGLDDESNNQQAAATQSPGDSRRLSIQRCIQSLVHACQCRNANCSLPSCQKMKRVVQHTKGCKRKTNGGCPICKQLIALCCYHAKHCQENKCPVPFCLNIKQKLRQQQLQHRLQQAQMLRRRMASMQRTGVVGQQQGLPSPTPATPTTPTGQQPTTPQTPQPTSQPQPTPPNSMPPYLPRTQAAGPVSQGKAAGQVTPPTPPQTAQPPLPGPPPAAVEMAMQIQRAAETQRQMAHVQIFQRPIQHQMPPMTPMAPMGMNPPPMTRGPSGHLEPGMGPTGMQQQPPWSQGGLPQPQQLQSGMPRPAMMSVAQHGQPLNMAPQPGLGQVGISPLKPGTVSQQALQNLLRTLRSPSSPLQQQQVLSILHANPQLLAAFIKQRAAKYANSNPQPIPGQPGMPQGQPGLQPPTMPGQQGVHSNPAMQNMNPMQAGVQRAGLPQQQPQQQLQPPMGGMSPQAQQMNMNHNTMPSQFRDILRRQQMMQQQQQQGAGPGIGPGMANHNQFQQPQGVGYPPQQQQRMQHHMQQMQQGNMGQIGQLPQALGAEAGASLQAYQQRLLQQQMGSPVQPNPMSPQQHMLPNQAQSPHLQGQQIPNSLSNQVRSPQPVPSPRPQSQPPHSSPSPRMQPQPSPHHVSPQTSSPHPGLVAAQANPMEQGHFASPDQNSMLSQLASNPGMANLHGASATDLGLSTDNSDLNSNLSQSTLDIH
T1 sequence (Q92793 whole entry, looked up): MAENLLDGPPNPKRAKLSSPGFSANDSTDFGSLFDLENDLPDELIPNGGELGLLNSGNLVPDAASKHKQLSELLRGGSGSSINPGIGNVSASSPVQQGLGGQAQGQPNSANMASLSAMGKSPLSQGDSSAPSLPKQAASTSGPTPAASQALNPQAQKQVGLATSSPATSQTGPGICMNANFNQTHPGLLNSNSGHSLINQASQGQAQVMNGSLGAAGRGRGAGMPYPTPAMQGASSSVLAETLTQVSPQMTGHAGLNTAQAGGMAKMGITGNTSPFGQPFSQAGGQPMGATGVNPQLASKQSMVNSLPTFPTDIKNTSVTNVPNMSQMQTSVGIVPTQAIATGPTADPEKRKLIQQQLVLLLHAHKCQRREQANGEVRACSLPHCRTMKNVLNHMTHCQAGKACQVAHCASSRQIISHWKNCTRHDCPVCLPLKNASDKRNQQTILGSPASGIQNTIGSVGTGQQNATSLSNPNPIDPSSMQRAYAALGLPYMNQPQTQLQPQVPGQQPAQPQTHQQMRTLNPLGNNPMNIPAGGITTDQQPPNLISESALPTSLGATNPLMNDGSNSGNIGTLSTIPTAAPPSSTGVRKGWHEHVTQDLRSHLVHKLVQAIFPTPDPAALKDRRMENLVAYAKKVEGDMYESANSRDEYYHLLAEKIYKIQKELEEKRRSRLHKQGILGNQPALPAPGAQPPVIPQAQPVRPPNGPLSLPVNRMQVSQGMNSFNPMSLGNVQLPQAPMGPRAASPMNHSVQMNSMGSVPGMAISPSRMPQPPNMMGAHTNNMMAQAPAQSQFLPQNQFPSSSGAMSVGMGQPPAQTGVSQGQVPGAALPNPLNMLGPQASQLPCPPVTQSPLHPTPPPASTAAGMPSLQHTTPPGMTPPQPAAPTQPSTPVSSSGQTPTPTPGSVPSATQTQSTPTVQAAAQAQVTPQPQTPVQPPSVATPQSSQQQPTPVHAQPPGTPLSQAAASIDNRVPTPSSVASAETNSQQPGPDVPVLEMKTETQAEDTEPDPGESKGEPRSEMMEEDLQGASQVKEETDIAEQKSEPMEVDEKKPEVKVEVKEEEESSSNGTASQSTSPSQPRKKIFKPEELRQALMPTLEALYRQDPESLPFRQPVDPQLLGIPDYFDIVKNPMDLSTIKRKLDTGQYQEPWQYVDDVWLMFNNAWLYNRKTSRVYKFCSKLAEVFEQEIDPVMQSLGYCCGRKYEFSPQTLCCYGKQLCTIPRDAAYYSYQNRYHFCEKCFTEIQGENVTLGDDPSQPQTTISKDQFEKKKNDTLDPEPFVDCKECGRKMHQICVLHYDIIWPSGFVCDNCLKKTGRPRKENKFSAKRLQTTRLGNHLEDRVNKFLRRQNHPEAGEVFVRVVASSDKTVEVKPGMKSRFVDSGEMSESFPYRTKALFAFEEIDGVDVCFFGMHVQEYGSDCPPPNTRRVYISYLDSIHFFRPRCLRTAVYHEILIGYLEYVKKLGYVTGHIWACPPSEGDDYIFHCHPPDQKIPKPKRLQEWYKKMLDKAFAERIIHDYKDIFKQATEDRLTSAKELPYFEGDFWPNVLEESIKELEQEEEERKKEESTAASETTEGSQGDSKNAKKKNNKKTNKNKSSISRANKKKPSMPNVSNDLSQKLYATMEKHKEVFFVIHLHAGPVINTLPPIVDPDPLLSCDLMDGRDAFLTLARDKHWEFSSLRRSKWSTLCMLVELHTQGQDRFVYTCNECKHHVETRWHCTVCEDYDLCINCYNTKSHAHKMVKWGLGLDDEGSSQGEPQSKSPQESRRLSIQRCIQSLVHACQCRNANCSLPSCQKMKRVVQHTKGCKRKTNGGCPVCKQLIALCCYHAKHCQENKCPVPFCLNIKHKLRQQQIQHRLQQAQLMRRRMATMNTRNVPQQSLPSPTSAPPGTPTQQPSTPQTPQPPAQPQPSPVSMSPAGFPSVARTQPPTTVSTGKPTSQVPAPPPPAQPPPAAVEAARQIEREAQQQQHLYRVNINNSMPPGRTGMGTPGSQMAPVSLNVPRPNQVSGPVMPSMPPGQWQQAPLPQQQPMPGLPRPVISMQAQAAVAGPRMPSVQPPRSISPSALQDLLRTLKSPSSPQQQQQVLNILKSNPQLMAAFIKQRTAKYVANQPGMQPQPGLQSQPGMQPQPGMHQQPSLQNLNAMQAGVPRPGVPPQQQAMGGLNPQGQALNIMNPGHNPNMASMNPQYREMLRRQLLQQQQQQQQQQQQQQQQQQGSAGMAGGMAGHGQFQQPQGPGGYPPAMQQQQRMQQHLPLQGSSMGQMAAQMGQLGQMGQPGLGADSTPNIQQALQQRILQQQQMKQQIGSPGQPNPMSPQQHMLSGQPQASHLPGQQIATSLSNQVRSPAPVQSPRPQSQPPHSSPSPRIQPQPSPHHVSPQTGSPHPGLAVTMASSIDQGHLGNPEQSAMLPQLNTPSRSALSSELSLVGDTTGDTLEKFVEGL

Question: `CNC(=O)Nc1ccc2c(c1)CCS21OC(=O)N(CC(=O)N(Cc2ccc(F)cc2)[C@@H](C)C(F)(F)F)C1=O` (stereo partly drawn) was tested. Which Activity (Mus musculus [1]) did it give?
Answer: Active

Question: And the inhibition (Mus musculus [2])?
Answer: Active

Question: And the inhibition (Mus musculus [3])?
Answer: Active

Question: And the inhibition (Mus musculus [4])?
Answer: Active

Question: What about the inhibition (Mus musculus [5]) of the same compound?
Answer: inactive

Question: What about the inhibition (Mus musculus [6]) of the same compound?
Answer: Active

Question: What about the inhibition (Adipocyte [7]) of the same compound?
Answer: Active

Question: And the inhibition (Adipocyte [8])?
Answer: Active

Question: What about the inhibition (Adipocyte [9]) of the same compound?
Answer: Active

Question: What about the inhibition (Adipocyte [10]) of the same compound?
Answer: Active

Question: And the inhibition (Mus musculus [11])?
Answer: Active

Question: And the inhibition (Mus musculus [12])?
Answer: Active

Question: And the inhibition (Mus musculus [13])?
Answer: inactive

Question: What about the inhibition (Hepatocyte [14]) of the same compound?
Answer: Active

Question: And the inhibition (Hepatocyte [15])?
Answer: Active

Question: What about the inhibition (Hepatocyte [16]) of the same compound?
Answer: inactive

Question: What about the inhibition [17] of the same compound?
Answer: Active

Question: What about the inhibition [18] of the same compound?
Answer: Active
